Measured values published in publication PMC3831729 (Indian Journal of Pharmaceutical Sciences, 2013).
In brackets after ≈: the same amount, converted by molar mass.

Columns and labels:
[1] = system: M. tuberculosis H37Rv (MTB); test: Microplate alamar blue assay; assay type: cell-based, Mycobacterium tuberculosis; conditions: MABA, screened at 100-1.56 μg/ml; - indicates no inhibition
[2] = system: M. tuberculosis H37Rv versus NIH 3T3; test: Selectivity index; design: species or system Mycobacterium tuberculosis; conditions: IC50 NIH 3T3 / MIC M. tuberculosis H37Rv
Procedure, shortened: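 SI = IC50/MIC. MIC against M. tuberculosis H37Rv came from broth microdilution microplate alamar blue assay (MABA), with compounds tested at 100-1.56 μg/ml. […] IC50 was derived by nonlinear regression of % inhibition against log10 concentration.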

Coryne bacterium = test: Zone of inhibition, disk diffusion; assay type: cell-based
Escherichia coli = test: Zone of inhibition, disk diffusion; assay type: cell-based; conditions: E. coli, 100 μg/disk
Bacillus lentus = test: Zone of inhibition, disk diffusion; assay type: cell-based
Rhodospirillum rubrum = test: MIC, two-fold serial dilution; assay type: cell-based; conditions: 24 h, read-out: R. ruberum MIC× 10^−3
Vibrio cholerae = test: MIC, two-fold serial dilution; assay type: cell-based; conditions: 24 h, read-out: V. cholerae MIC× 10^−3
Candida albicans = test: MIC, two-fold serial dilution; assay type: cell-based; conditions: read-out: C. albicans MIC× 10^−3
Procedure, shortened: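 Fungal MIC determined by two-fold serial dilution, with clotrimazole as reference standard. Growth was scored visually after 72-96 h incubation. MIC was taken as the lowest concentration with no visible growth.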

O=C(O)c1cn(C2CC2)c2cc(N3CCNCC3)c(F)cc2c1=O [CFN, ciprofloxacin]
TB Activity MIC×10^-3 (MTB37RV) [1]: 09.40 ×10^-3 μM/ml

CC[C@@H](CO)NCCN[C@@H](CC)CO [Ethambutol, ethambutol]
TB Activity MIC×10^-3 (MTB37RV) [1]: 07.60 ×10^-3 μM/ml

CC1=NN(CNc2ccc(O)cc2)C(=O)C1=NNn1c(-c2ccccc2)nc2ccccc2c1=O [QP3, 3-{2-[-1-{[(4-hydroxyphenyl)amino]methyl}-3-methyl-5-oxo-4,5-dihydro-1H-pyrazol-4-ylidene] hydrazin-1-yl}-2-phenyl-3,4-dihydroquinazolin-4-one]
Selective Index (SI) (SI=IC50/MIC) [2]: 01.16

CC1=NN(CNc2ccc(Cl)cc2)C(=O)C1=NNn1c(-c2ccccc2)nc2ccccc2c1=O [QP4, 3-{2-[-1-{[(4-chlorophenyl)amino]methyl}-3-methyl-5-oxo-4,5-dihydro-1H-pyrazol-4-ylidene] hydrazin-1-yl}-2-phenyl-3,4-dihydroquinazolin-4-one]
C. bacterium % of I (Coryne bacterium): 90%

CC1=NN(CNc2ccc(C(=O)O)cc2)C(=O)C1=NNn1c(-c2ccccc2)nc2ccccc2c1=O [QP6, 4-({[-3-methyl-5-oxo-4-[2-(4-oxo-2-phenyl-3,4-dihydroquinazolin-3-yl)hydrazin-1-ylidene]-4,5-dihydro-1H-pyrazol-1-yl]methyl}amino)benzoic acid]
C. bacterium % of I (Coryne bacterium): 90%
antibacterial activity relative to standard drug ciprofloxacin (Escherichia coli): 1.5 times

CC(=O)NCN1N=C(C)C(=NNn2c(-c3ccccc3)nc3ccccc3c2=O)C1=O [QP9, N-{[-3-methyl-5-oxo-4-[2-(4-oxo-2-phenyl-3,4-dihydroquinazolin-3-yl)hydrazin-1-ylidene]-4,5-dihydro-1H-pyrazol-1-yl]methyl}acetamide]
B. lentus % of I (Bacillus lentus): 95%
Selective Index (SI) (SI=IC50/MIC) [2]: 18.16

CC1=NN(CNC(=O)c2ccccc2)C(=O)C1=NNn1c(-c2ccccc2)nc2ccccc2c1=O [QP11, N-{[-3-methyl-5-oxo-4-[2-(4-oxo-2-phenyl-3,4-dihydroquinazolin-3-yl)hydrazin-1-ylidene]-4,5-dihydro-1H-pyrazol-1-yl]methyl}benzamide]
B. lentus % of I (Bacillus lentus): 95%
TB Activity MIC×10^-3 (MTB37RV) [1]: 06.49 ×10^-3 μM/ml

O=C1NN=C(N=Cc2ccccc2)C1=NNn1c(-c2ccccc2)nc2ccccc2c1=O [QSP1, 3-{2-[-5-oxo-3-[-(phenylmethylidene)amino]-4,5-dihydro-1H-pyrazol-4-ylidene]hydrazin-1-yl}-2-phenyl-3,4-dihydroquinazolin-4-one]
Selective Index (SI) (SI=IC50/MIC) [2]: 10.92

O=C1NN=C(N=Cc2ccccc2O)C1=NNn1c(-c2ccccc2)nc2ccccc2c1=O [QSP2, 3-{2-[-3-[-[(2-hydroxyphenyl)methylidene]amino]-5-oxo-4,5-dihydro-1H-pyrazol-4-ylidene]hydrazin-1-yl}-2-phenyl-3,4-dihydroquinazolin-4-one]
Selective Index (SI) (SI=IC50/MIC) [2]: 16.32

O=C1NN=C(N=Cc2ccc(O)cc2O)C1=NNn1c(-c2ccccc2)nc2ccccc2c1=O [QSP3, 3-{2-[-3-[-[(2,4-dihydroxyphenyl)methylidene]amino]-5-oxo-4,5-dihydro-1H-pyrazol-4-ylidene] hydrazin-1-yl}-2-phenyl-3,4-dihydroquinazolin-4-one]
Selective Index (SI) (SI=IC50/MIC) [2]: 08.35

O=C1NN=C(N=Cc2ccc(O)c(O)c2)C1=NNn1c(-c2ccccc2)nc2ccccc2c1=O [QSP4, 3-{2-[-3-[-[(3,4-dihydroxyphenyl)methylidene]amino]-5-oxo-4,5-dihydro-1H-pyrazol-4-ylidene] hydrazin-1-yl}-2-phenyl-3,4-dihydroquinazolin-4-one]
MIC (Rhodospirillum rubrum): 26.7 µM (≈ 12.5 µg/mL)
MIC (Vibrio cholerae): 26.7 µM (≈ 12.5 µg/mL)
MIC (Candida albicans): 26.7 µM (≈ 12.5 µg/mL)
